According to ChEMBL document CHEMBL4813970, “Design, synthesis and evaluation of novel dimethylamino chalcone-O-alkylamines derivatives as potential multifunctional agents against Alzheimer's disease” (Eur J Med Chem, 2021):

Key:
[1] = Antioxidant activity of compound assessed as trolox equivalent antioxidant capacity by ORAC-FL assay; format: functional
Acetylcholinesterase [2] = target: T1, Acetylcholinesterase (Rattus norvegicus, UniProt P37136); assay: Inhibition of rat cortex homogenate acetylcholinesterase by Ellman's method
T1 sequence (P37136 whole entry): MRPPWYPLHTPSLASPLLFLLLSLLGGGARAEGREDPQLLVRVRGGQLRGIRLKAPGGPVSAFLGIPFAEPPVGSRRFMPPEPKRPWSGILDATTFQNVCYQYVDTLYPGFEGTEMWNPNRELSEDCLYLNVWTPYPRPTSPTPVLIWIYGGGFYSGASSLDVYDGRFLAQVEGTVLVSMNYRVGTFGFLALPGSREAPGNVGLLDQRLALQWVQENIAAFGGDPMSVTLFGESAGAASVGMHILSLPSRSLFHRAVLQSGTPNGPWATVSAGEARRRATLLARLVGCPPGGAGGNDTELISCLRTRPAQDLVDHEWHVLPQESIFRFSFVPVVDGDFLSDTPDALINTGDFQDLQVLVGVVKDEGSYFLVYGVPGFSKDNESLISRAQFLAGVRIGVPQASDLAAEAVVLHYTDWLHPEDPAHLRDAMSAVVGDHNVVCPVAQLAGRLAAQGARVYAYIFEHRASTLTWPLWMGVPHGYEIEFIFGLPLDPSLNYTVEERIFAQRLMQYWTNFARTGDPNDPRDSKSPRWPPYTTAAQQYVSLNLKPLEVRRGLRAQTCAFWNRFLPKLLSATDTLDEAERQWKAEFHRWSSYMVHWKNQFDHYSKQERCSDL

Butyrylcholinesterase = Butyrylcholinesterase (Rattus norvegicus, UniProt Q9JKC1); assay: Inhibition of rat serum BuChE by Ellman's method
Butyrylcholinesterase, sequence (Q9JKC1 whole entry): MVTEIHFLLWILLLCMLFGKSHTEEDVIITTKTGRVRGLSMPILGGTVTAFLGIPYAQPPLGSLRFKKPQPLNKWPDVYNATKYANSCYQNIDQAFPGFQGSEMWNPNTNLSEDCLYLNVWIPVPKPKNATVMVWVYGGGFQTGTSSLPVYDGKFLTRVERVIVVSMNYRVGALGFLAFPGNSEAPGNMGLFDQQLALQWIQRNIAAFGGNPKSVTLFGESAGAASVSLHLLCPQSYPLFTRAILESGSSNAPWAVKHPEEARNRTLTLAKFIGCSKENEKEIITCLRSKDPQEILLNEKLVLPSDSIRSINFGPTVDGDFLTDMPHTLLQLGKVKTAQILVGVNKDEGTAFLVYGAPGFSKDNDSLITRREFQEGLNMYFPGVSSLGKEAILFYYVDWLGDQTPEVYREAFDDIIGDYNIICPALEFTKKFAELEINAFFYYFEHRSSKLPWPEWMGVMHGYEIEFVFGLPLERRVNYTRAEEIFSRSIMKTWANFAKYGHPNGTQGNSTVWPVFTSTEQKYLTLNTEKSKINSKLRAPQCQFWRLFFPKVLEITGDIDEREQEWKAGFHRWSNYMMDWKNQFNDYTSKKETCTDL

Acetylcholinesterase [3] = target: Acetylcholinesterase (Electrophorus electricus, UniProt O42275); assay: Inhibition of electric eel AChE using acetylthiocholine iodide as substrate by Ellman's method
Acetylcholinesterase (Electrophorus electricus, UniProt O42275), sequence (O42275 whole entry): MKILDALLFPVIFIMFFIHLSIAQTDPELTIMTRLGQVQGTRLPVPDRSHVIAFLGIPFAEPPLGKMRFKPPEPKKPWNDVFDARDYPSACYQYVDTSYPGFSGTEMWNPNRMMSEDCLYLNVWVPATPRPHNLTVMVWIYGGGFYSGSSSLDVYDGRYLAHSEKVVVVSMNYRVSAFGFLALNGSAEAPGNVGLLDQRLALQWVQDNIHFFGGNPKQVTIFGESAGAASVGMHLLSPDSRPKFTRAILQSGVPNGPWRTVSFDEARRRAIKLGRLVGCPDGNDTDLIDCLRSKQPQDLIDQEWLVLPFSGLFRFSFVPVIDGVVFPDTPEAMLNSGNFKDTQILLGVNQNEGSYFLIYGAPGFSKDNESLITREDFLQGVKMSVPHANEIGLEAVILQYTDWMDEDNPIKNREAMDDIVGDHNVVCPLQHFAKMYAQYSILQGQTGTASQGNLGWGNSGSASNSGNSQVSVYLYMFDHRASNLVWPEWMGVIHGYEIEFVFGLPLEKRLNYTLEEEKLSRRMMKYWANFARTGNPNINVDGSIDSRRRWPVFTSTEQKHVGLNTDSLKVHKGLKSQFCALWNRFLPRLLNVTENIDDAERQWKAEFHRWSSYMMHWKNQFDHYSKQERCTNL

[4] = target: T2, Amine oxidase [flavin-containing] B (Homo sapiens, UniProt P27338); assay: Inhibition of human recombinant MAO-B by multimode plate reader assay
T2 sequence (P27338 whole entry): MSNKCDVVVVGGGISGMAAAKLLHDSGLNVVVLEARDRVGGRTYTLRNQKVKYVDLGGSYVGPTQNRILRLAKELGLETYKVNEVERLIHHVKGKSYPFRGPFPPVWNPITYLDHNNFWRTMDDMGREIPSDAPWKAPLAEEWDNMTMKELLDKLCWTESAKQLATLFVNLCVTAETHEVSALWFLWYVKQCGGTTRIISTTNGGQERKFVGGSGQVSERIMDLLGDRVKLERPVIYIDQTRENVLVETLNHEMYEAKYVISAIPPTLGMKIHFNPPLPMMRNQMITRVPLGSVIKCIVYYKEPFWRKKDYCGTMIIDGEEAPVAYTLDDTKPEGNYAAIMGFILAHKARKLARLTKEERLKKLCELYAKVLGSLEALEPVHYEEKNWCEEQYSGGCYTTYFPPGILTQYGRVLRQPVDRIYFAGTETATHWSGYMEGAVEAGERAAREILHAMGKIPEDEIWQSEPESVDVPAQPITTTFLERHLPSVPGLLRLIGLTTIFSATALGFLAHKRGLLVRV

[5] = target: T3, Amine oxidase [flavin-containing] A (Homo sapiens, UniProt P21397); assay: Inhibition of human recombinant MAO-A by multimode plate reader assay
T3 sequence (P21397 whole entry): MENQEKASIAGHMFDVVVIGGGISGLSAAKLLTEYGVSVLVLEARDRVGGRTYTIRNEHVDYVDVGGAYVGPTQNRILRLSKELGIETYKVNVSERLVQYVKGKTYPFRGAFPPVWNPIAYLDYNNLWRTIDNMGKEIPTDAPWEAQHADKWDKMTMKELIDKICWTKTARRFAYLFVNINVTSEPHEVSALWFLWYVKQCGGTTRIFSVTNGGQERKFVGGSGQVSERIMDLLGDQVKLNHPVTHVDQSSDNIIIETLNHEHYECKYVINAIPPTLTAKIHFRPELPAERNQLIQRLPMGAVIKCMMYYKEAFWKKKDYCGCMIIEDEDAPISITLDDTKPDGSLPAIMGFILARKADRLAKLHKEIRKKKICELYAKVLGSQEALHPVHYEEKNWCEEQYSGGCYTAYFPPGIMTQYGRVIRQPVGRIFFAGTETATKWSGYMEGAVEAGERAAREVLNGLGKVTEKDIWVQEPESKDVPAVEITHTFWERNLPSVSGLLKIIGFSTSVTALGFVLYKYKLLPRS

Homo sapiens = organism: Homo sapiens; assay: Selectivity index, ratio of IC50 for recombinant human MAO-A to IC50 for recombinant human MAO-B
Method in brief: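 Selectivity index taken as IC50(hMAO-A)/IC50(hMAO-B). IC50 values are mean ± SEM from three experiments.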

[6] = target: T4, Amyloid-beta precursor protein (Homo sapiens, UniProt P05067); assay: Inhibition of self-induced amyloid beta (1 to 42) (unknown origin) aggregation at 25 uM by T-fluorescence assay relative to control
T4 sequence (P05067 whole entry): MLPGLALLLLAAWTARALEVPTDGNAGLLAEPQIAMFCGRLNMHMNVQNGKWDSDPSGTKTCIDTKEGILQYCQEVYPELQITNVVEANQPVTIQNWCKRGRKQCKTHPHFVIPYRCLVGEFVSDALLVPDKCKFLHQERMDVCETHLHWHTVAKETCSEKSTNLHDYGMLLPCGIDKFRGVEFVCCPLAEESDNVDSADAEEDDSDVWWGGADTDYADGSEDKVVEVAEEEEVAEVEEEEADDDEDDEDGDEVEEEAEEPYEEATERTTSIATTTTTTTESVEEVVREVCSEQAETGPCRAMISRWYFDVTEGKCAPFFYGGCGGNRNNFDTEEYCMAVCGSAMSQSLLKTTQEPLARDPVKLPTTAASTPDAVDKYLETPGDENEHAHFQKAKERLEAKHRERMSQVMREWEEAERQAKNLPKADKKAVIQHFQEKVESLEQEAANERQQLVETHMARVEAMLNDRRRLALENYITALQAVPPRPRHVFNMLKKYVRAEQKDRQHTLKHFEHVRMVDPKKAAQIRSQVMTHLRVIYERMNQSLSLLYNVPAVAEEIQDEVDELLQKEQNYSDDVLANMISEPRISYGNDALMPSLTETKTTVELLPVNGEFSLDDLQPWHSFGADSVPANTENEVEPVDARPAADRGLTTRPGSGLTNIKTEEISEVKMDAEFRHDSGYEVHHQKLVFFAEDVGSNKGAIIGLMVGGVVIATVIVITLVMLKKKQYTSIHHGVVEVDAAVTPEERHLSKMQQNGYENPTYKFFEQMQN
Method in brief: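 Self-induced Aβ1-42 aggregation measured by ThT fluorescence, excitation 446 nm and emission 490 nm. Compound and Aβ1-42 each at 25 μM. Run in triplicate. Values are mean of three independent experiments.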

[7] = target: T4, Amyloid-beta precursor protein; assay: Disaggregation of self-induced amyloid beta (1 to 42) (unknown origin) at 25 uM measured by Thioflavin T based fluorometric assay relative to control
[8] = target: T4, Amyloid-beta precursor protein; assay: Inhibition of self-induced amyloid beta (1 to 42) (unknown origin) aggregation by T-fluorescence assay relative to control
Method in brief: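 IC50 by ThT fluorescence (excitation 446 nm, emission 490 nm). Computed only where inhibition of self-induced Aβ1-42 aggregation at 25 μM exceeded 90%. Triplicate; mean of three independent experiments.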

[9] = target: T4, Amyloid-beta precursor protein; assay: Inhibition of Cu2+ induced amyloid beta (1 to 42 residues) (unknown origin) aggregation at 25 uM by thioflavin-T fluorescence method relative to control
[10] = target: T4, Amyloid-beta precursor protein; assay: Disaggregation of Cu2+ induced amyloid beta (1 to 42 residues) (unknown origin) aggregation at 25 uM by thioflavin-T fluorescence method relative to control

Row | Compound | Activity [1] | IC50 (Acetylcholinesterase [2]) | IC50 (Butyrylcholinesterase) | IC50 (Acetylcholinesterase [3]) | IC50 [4] | IC50 [5] | Selectivity Index (Homo sapiens) | inhibition [6] | Activity [7] | IC50 ([8]; read-out: IC50) | inhibition [9] | Activity [10] | IC50 [8]
1 | CCN(CCCOc1ccc(C(=O)/C=C/c2ccccc2)c(O)c1)Cc1ccccc1N(C)C | 1.3 | 0.31 µM | > 500 µM | 2 µM | 0.8 µM | 67.8 µM | 84.4 | 23% | – | – | – | – | –
2 | CCN(CCCCOc1ccc(C(=O)/C=C/c2ccc(N(C)C)cc2)c(O)c1)Cc1ccccc1OC | 1.4 | 0.65 µM | > 500 µM | 4.12 µM | 1.1 µM | 27.5 µM | 25 | – | 99.7% | 1.48 µM | 91.9% | 73% | –
3 | COc1ccc(/C=C/C(=O)c2ccc(N(C)C)cc2O)cc1 | 1.5 | > 500 µM | > 500 µM | > 500 µM | 13.3 µM | 42.5 µM | 3.2 | 36.1% | – | – | – | – | –
4 | CCN(CCCCCCOc1ccc(C(=O)/C=C/c2ccc(N(C)C)cc2)c(O)c1)Cc1ccc(N(C)C)cc1 | 1.4 | 1.37 µM | > 500 µM | 7.95 µM | 2.3 µM | 53.6 µM | 23.3 | – | 95% | 1.38 µM | 95.6% | 84.4% | –
5 | CCN(CCCOc1ccc(C(=O)/C=C/c2ccc(N(C)C)cc2)c(O)c1)Cc1ccc(N(C)C)cc1 | 1.3 | 2.47 µM | > 500 µM | 6.21 µM | 13.7 µM | 57.5 µM | 4.2 | – | 73.7% | 1.32 µM | 95% | 77.6% | –
6 | COc1ccc(C(=O)/C=C/c2ccc(N(C)C)cc2)c(O)c1 | 1.2 | > 500 µM | > 500 µM | > 500 µM | 0.21 µM | 7.62 µM | 36.3 | 59.7% | – | – | – | – | –
7 | CCN(CCCCOc1ccc(/C=C/C(=O)c2ccc(N(C)C)cc2O)cc1)Cc1ccccc1N(C)C | 1.5 | – | > 500 µM | 3.02 µM | 4.3 µM | 12.3 µM | 2.9 | 75.8% | – | – | – | – | –
8 | CCN(CC)CCCOc1ccc(C(=O)/C=C/c2ccc(N(C)C)cc2)c(O)c1 | 1.2 | 2.25 µM | > 500 µM | 1.35 µM | 4.1 µM | 47.1 µM | 11.5 | 64.1% | – | – | – | – | –
9 | CCN(CCCCOc1ccc(C(=O)/C=C/c2ccc(N(C)C)cc2)c(O)c1)Cc1ccccc1 | 1.5 | 1.39 µM | 202 µM | 4.3 µM | 8.9 µM | 77.3 µM | 8.7 | – | 97.2% | 3.78 µM | 93.9% | 82.1% | –
10 | CCN(CCCCCCOc1ccc(C(=O)/C=C/c2ccc(N(C)C)cc2)c(O)c1)Cc1ccccc1OC | 1.4 | 0.56 µM | > 500 µM | 5.17 µM | 0.7 µM | 54.3 µM | 77.6 | – | 92.6% | 1.49 µM | 93.2% | 85.6% | –
11 | CCN(CCCCCCOc1ccc(C(=O)/C=C/c2ccc(N(C)C)cc2)c(O)c1)Cc1ccccc1N(C)C | 2 | 0.31 µM | 422 µM | 2.44 µM | 2.1 µM | 37.8 µM | 18 | – | 87.9% | 1.03 µM | 96.5% | 83.4% | –
12 | COc1cc2c(cc1OC)C(=O)C(CC1CCN(Cc3ccccc3)CC1)C2 (configuration not stated) [DONEPEZIL] | – | – | – | – | – | – | – | – | – | – | – | – | Not Active
13 | CCN(CCCCOc1ccc(/C=C/C(=O)c2ccc(N(C)C)cc2O)cc1)Cc1ccccc1OC | 1.6 | 0.71 µM | > 500 µM | 1.63 µM | 4.6 µM | 9.2 µM | 2 | 70.1% | – | – | – | – | –
14 | CCN(CCCCCCOc1ccc(C(=O)/C=C/c2ccc(N(C)C)cc2)c(O)c1)Cc1ccccc1 | 1.4 | 4 µM | > 500 µM | 3.59 µM | 2.1 µM | 31.6 µM | 15 | – | 84.4% | 3.17 µM | 91% | 88.3% | –
15 | CCN(CCCOc1ccc(C(=O)/C=C/c2ccc(N(C)C)cc2)c(O)c1)Cc1ccccc1OC | 1.5 | 0.63 µM | > 500 µM | 5.3 µM | 10.8 µM | 26.3 µM | 2.4 | – | 98.1% | 3.56 µM | 95.2% | 74.8% | –
16 | CCN(CCCCOc1ccc(C(=O)/C=C/c2ccc(N(C)C)cc2)c(O)c1)Cc1ccc(N(C)C)cc1 | 1.5 | 1.35 µM | 68.9 µM | 1.96 µM | 2.4 µM | 17.2 µM | 7.2 | – | 91.6% | 2.1 µM | 91.7% | 78.8% | –
17 | CN(C)c1ccc(/C=C/C(=O)c2ccc(N(C)C)cc2O)cc1 | 1.7 | > 500 µM | > 500 µM | > 500 µM | 12.1 µM | 47.9 µM | 4 | 64.3% | – | – | – | – | –
18 | CCN(CCCOc1ccc(C(=O)/C=C/c2ccc(N(C)C)cc2)c(O)c1)Cc1ccccc1 | 1.6 | 1.44 µM | > 500 µM | 5.06 µM | 13.1 µM | 82.6 µM | 6.3 | – | 97.5% | 1.68 µM | 91.9% | 73.8% | –
19 | CCN(CCCOc1ccc(C(=O)/C=C/c2ccc(N(C)C)cc2)c(O)c1)Cc1ccccc1N(C)C | 2.1 | 0.21 µM | 339 µM | 1.59 µM | 3.2 µM | 23.6 µM | 7.4 | – | 96.6% | 1.27 µM | 94.8% | 89.5% | –
